Reference: ChEMBL document CHEMBL1132188, “Probes for narcotic receptor mediated phenomena. 26. Synthesis and biological evaluation of diarylmethylpiperazines and diarylmethylpiperidines as novel, nonpeptidic delta opioid receptor ligands” (J Med Chem, 1999)

Legend:
[1] = target: Delta-type opioid receptor (Mus musculus, UniProt P32300); experiment: Agonist activity using electrically induced smooth muscle contraction of mouse vas deferens.; format: functional
[2] = target: T1, Delta-type opioid receptor (Rattus norvegicus, UniProt P33533); experiment: In vitro binding affinity to Opioid receptor delta 1 in rat brain membranes by [3H]DADLE (Tyr-D-Ala-Gly-Phe-D-Leu) displacement.; format: cell membranes
T1 sequence (P33533 whole entry): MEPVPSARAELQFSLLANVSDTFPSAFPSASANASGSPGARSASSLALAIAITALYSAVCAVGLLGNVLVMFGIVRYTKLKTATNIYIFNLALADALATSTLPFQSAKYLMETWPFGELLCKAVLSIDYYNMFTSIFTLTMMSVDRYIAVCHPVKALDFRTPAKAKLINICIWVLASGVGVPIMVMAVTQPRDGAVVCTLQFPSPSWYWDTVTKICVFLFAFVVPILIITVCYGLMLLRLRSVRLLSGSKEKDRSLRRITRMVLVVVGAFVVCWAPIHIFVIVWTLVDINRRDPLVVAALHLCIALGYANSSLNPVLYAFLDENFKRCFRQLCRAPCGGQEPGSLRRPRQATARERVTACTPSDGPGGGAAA
In short: (§1)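 [3H]DADLE (2 nM) was bound to daily-prepared rat brain membranes for 2 h at 25 °C in 50 mM Tris-HCl pH 7.4 with 100 mM choline chloride, 3 mM MnCl2, DAMGO to block mu sites, and protease inhibitor cocktail. Nonspecific binding was defined with 20 µM levallorphan. Ten drug concentrations were run twice. Ki from IC50 by Cheng–Prusoff.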

[3] = target: T2, Kappa-type opioid receptor (Cavia porcellus, UniProt P41144); experiment: In vitro radioligand binding assay, for inhibition of [3H]U-69593 binding to Opioid receptor kappa 1, in guinea pig brain membranes.; format: cell membranes
T2 sequence (P41144 whole entry): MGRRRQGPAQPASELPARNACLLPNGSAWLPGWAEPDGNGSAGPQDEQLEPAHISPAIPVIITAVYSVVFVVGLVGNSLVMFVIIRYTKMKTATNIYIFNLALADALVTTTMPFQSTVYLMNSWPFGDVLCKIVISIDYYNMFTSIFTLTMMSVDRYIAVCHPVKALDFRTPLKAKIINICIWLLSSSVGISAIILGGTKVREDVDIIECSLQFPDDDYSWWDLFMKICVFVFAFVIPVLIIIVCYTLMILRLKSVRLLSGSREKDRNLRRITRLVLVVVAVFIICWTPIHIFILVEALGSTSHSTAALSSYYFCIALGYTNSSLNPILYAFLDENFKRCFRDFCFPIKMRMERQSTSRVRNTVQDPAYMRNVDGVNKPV
In short: (§2)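 Guinea pig brain membranes were homogenised in ice-cold 10 mM Tris-HCl pH 7.0, centrifuged twice at 30000g, and resuspended in 50 mM Tris-HCl pH 7.4. [3H]U69,593 (2 nM) was incubated 2 h at 25 °C with protease inhibitor cocktail and 1 µg/mL captopril. Nonspecific binding was defined with 1 µM U69,593. Ten drug concentrations were run twice. Ki = IC50/(1+[L]/Kd).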

Mu-type opioid receptor [4] = target: Mu-type opioid receptor (Cavia porcellus, UniProt P97266); experiment: Agonist activity using strips of guinea pig ileum longitudinal muscle myenteric plexus.; format: functional, tissue-based
Mu-type opioid receptor (Cavia porcellus, UniProt P97266), sequence (P97266 whole entry): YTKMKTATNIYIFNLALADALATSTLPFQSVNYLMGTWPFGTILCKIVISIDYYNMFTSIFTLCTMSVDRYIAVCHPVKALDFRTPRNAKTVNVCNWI
In short: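 Longitudinal muscle–myenteric plexus strips from male Hartley guinea pigs (250–500 g) at 1 g tension in Krebs bicarbonate, 37 °C, 95% O2/5% CO2. Transmural stimulation at 0.1 Hz, 0.4 ms pulses, supramaximal voltage. Cumulative agonist doses; % inhibition of contraction height. IC50 by nonlinear least squares.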

Mu-type opioid receptor [5] = target: T3, Mu-type opioid receptor (Rattus norvegicus, UniProt P33535); experiment: In vitro radioligand binding assay, for inhibition of [3H]DAMGO (Tyr-D-Ala-Gly-(Me)-Phe-Gly-ol) binding to Opioid receptor mu 1 in rat brain membranes.; format: cell membranes
T3 sequence (P33535 whole entry): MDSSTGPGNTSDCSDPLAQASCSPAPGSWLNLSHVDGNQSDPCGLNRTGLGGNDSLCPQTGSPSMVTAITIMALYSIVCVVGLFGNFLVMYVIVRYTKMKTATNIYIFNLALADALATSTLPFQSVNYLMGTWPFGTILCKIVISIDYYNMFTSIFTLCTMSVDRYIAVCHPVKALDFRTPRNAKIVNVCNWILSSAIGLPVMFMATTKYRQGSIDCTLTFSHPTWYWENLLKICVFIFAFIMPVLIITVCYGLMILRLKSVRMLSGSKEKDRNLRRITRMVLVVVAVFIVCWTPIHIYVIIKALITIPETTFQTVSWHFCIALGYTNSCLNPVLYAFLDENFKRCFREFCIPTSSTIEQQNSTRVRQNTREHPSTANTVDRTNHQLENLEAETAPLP
In short: (§3)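 Rat brain membranes prepared daily: homogenised in ice-cold 10 mM Tris-HCl pH 7.0, centrifuged twice at 30000g for 10 min, resuspended in 50 mM Tris-HCl pH 7.4. Incubation 2 h at 25 °C in 50 mM Tris-HCl pH 7.4 with protease inhibitor cocktail. Nonspecific binding was defined with 20 µM levallorphan. Ten drug concentrations were run twice. Ki = IC50/(1+[L]/Kd).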

[6] = Ki ratio of mu to delta receptor
[7] = IC50 ratio of mu to delta receptor
Mu-type opioid receptor [8] = target: T3, Mu-type opioid receptor; experiment: In vitro radioligand binding assay, for inhibition of [3H]-DAMGO (Tyr-D-Ala-Gly-(Me)-Phe-Gly-ol) binding to Opioid receptor mu 1 in rat brain membranes at highest concentration of 6600 nM tested; format: cell membranes; in short: as §3
[9] = target: T2, Kappa-type opioid receptor; experiment: In vitro radioligand binding assay, for inhibition of [3H]U-69593 binding to Opioid receptor kappa 1, in guinea pig brain membranes, at highest concentration of 7000 nM tested; format: cell membranes; in short: as §2
Mu-type opioid receptor [10] = target: T3, Mu-type opioid receptor; experiment: In vitro radioligand binding assay, for inhibition of [3H]DAMGO (Tyr-D-Ala-Gly-(Me)-Phe-Gly-ol) binding to Opioid receptor mu 1 in rat brain membranes at highest concentration of 5600 nM tested; format: cell membranes; in short: as §3
Mu-type opioid receptor [11] = target: T3, Mu-type opioid receptor; experiment: In vitro radioligand binding assay, for inhibition of [3H]DAMGO (Tyr-D-Ala-Gly-(Me)-Phe-Gly-ol) binding to Opioid receptor mu 1 in rat brain membranes at highest concentration of 6300 nM tested; format: cell membranes; in short: as §3
[12] = target: T2, Kappa-type opioid receptor; experiment: In vitro radioligand binding assay, for inhibition of [3H]U-69593 binding to Opioid receptor kappa 1, in guinea pig brain membranes, at highest concentration of 8000 nM tested; format: cell membranes; in short: as §2
Mu-type opioid receptor [13] = target: T3, Mu-type opioid receptor; experiment: In vitro radioligand binding assay, for inhibition of [3H]DAMGO (Tyr-D-Ala-Gly-(Me)-Phe-Gly-ol) binding to Opioid receptor mu 1 in rat brain membranes at highest concentration of 6800 nM tested; format: cell membranes; in short: as §3
[14] = target: T1, Delta-type opioid receptor; experiment: In vitro radioligand binding assay, for inhibition of [3H]DADLE (Tyr-D-Ala-Gly-Phe-D-Leu) binding to Opioid receptor delta 1, in rat brain membranes at highest concentration of 1700 nM tested; format: cell membranes; in short: as §1

Delta-type opioid receptor (Mus musculus, UniProt P32300), sequence (P32300 whole entry): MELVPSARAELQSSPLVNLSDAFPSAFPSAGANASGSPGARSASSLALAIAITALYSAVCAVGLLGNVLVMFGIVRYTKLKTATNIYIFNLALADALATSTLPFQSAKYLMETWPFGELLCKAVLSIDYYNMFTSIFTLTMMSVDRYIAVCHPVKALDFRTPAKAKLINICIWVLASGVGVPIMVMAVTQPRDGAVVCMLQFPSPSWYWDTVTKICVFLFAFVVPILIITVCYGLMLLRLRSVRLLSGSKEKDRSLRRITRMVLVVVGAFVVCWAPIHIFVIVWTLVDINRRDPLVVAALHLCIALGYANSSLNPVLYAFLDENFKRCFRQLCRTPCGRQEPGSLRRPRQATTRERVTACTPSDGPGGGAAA

Structure (SMILES) | Ki [2] | Ki ratio [6] | Ki [12] | Ki (Mu-type opioid receptor [13]) | also measured
C=CCN1CCN(C(c2ccc(C(=O)N(CC)CC)cc2)c2cccc(OC)c2)CC1 (stereo not drawn) | 27 nM | > 230 | – | – | IC50 [1]: 33.1 nM; Ki [3]: 10 µM; IC50 (Mu-type opioid receptor [4]): 20.3 µM; Ki (Mu-type opioid receptor [5]): 10 µM; Ratio [7]: 610
C=CCN1CCN(C(c2ccccc2)c2ccc(C(=O)N(CC)CC)cc2)CC1 (stereo not drawn) | 10.5 nM | > 600 | – | – | Ki (Mu-type opioid receptor [8]): 10 µM
CCN(CC)C(=O)c1ccc(C(c2ccccc2)N2CCN(C)CC2)cc1 (stereo not drawn) | 43.2 nM | > 130 | – | – | Ki [9]: 10 µM; Ki (Mu-type opioid receptor [10]): 10 µM
CCN(CC)C(=O)c1ccc(C(=C2CCN(Cc3ccccc3)CC2)c2cccc(OC)c2)cc1 | 12 nM | > 500 | – | – | Ki [3]: 7.65 µM; Ki (Mu-type opioid receptor [11]): 10 µM
CCN(CC)C(=O)c1ccc(C(OCCN(C)C)c2cccc(OC)c2)cc1 (stereo not drawn) | 258 nM | > 20 | 10 µM | 10 µM | –
CCN(CC)C(=O)c1ccc(C(c2ccccc2)N2CCN(Cc3ccccc3)CC2)cc1 (stereo not drawn) | 1.48 nM | > 4500 | – | 10 µM | IC50 [1]: 25.7 nM; Ki [9]: 2 µM; IC50 (Mu-type opioid receptor [4]): 9.85 µM; Ratio [7]: 382
CCN(CC)C(=O)c1ccc(C(=C2CCNCC2)c2cccc(OC)c2)cc1 | 5 nM | > 1200 | 10 µM | – | IC50 [1]: 125 nM; IC50 (Mu-type opioid receptor [4]): 27.7 µM; Ki (Mu-type opioid receptor [11]): 10 µM; Ratio [7]: 220
C=CCN1C[C@H](C)N([C@@H](c2ccccc2)c2ccc(C(=O)N(CC)CC)cc2)C[C@H]1C | 0.5 nM | > 3600 | – | – | Ki [3]: 3 µM; Ki (Mu-type opioid receptor [5]): 3 µM; Ratio [7]: 813
CCN(CC)C(=O)c1ccc(C(c2cccc(OC)c2)N(C)CCN(C)C)cc1 (stereo not drawn) | 248 nM | > 20 | 10 µM | 10 µM | –
CCCN1CCN(C(c2ccccc2)c2ccc(C(=O)N(CC)CC)cc2)CC1 (stereo not drawn) | 44.2 nM | > 150 | – | 10 µM | Ki [9]: 10 µM
CCN(CC)C(=O)c1ccc(C(c2ccccc2)N2CCNCC2)cc1 (stereo not drawn) | 4.85 nM | > 1400 | – | 10 µM | –
CCN(CC)C(=O)c1ccc(C(NCCN(C)C)c2cccc(OC)c2)cc1 (stereo not drawn) | 622 nM | > 10 | 10 µM | 10 µM | –
CCN(CC)C(=O)c1ccc(C(c2ccccc2)N2CCOCC2)cc1 (stereo not drawn) | – | > 4 | – | 10 µM | Ki [14]: 3 µM; Ki [9]: 10 µM
CCN(CC)C(=O)c1ccc(C(c2ccccc2)N2CCCCC2)cc1 (stereo not drawn) | – | > 4 | – | 10 µM | Ki [14]: 3 µM; Ki [9]: 10 µM
CCN(CC)C(=O)c1ccc(C(c2cccc(OC)c2)C2CCNCC2)cc1 (stereo not drawn) | 20 nM | > 300 | 10 µM | – | Ki (Mu-type opioid receptor [11]): 10 µM
C=CCN1CCC(C(c2ccc(C(=O)N(CC)CC)cc2)c2cccc(OC)c2)CC1 (stereo not drawn) | 27 nM | > 200 | 10 µM | – | Ki (Mu-type opioid receptor [11]): 10 µM
CCN(CC)C(=O)c1ccc(C(c2cccc(OC)c2)C2CCN(C)CC2)cc1 (stereo not drawn) | 328 nM | > 15 | 10 µM | – | Ki (Mu-type opioid receptor [11]): 10 µM
C=CCN1C[C@H](C)N([C@H](c2ccc(C(=O)N(CC)CC)cc2)c2cccc(OC)c2)C[C@H]1C [SNC-80] | – | – | – | – | Ki [3]: 11.7 µM; Ki (Mu-type opioid receptor [5]): 3.97 µM
